Key:
HeLa [1] = test: Tumor promoter activity in human HeLa cells assessed as enhancement of incorporation of 32Pi into phospholipid per mg of protein at 0.1 uM; format: ADME, cell-based
In short: (§1)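 HeLa cells treated with compound in 0.2% DMSO (vehicle control). Radioactive inorganic phosphate (32Pi) uptake into phospholipids measured by a previously reported method with slight modifications. Results given as cpm per mg protein relative to the DMSO control, with standard deviation. Compound tested at 10^-10 to 10^-7 M.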

HeLa [2] = test: Tumor promoter activity in human HeLa cells assessed as enhancement of incorporation of 32Pi into phospholipid per mg of protein at 10 nM; format: ADME, cell-based; conditions: 0.01 µM; in short: as §1
HeLa [3] = test: Tumor promoter activity in human HeLa cells assessed as enhancement of incorporation of 32Pi into phospholipid per mg of protein at 0.1 nM; format: ADME, cell-based; conditions: 0.0001 µM; in short: as §1
HeLa [4] = test: Tumor promoter activity in human HeLa cells assessed as enhancement of incorporation of 32Pi into phospholipid per mg of protein at 1 nM; format: ADME, cell-based; conditions: 0.001 µM; in short: as §1
[5] = Displacement of [3H]TPA from phorbol ester receptor in ICR mouse epidermal particulate
In short: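 Competition for specific [3H]-TPA binding to a particulate fraction from dorsal epidermis of female ICR mice, by the cold Me2CO filter method with slight modifications. IC50 (concentration giving 50% inhibition) found by probit analysis. Because IC50 drifts between particulate preparations, all compounds were run together on one fraction. Value reported as log 1/M.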

Row | pIC50 [5] | Compound | relative 32Pi incorporation (HeLa [1]) | relative 32Pi incorporation (HeLa [2]) | relative 32Pi incorporation (HeLa [3]) | relative 32Pi incorporation (HeLa [4])
1 |  | C=C[C@@]1(C)CC[C@](C)(C(C)C)c2cc3c4c(c[nH]c4c21)C[C@@H](CO)NC(=O)[C@H](C(C)C)N3C | 7.46 | 6.72 | 1.19 | 1.82
2 |  | C=C[C@](C)(CCC=C(C)C)c1ccc2c3c(c[nH]c13)C[C@@H](CO)NC(=O)[C@H](C(C)C)N2C | 8.36 | 4.59 | 1.05 | 1.57
3 | 8.05 | CC(C)=CCC/C(C)=C/Cc1ccc2c3c(c[nH]c13)C[C@@H](CO)NC(=O)[C@H](C(C)C)N2C | 6.64 | 2.61 | 0.97 | 1.41

From ChEMBL document CHEMBL1149047, “New teleocidin-related metabolites, (-)-7-geranylindolactam V and blastmycetin F, from Streptoverticillium blastmyceticum” (J Nat Prod, 1994)
